Results from ChEMBL document CHEMBL4325842, “Design, synthesis, and biological evaluation of novel aminopyrimidinylisoindolines as AXL kinase inhibitors” (Bioorg Med Chem Lett, 2018).

Tests used:
[1] = biological target: Tyrosine-protein kinase Fgr (Homo sapiens) (UniProt P09769); assay: Inhibition of human FGR at 10 uM using poly[Glu:Tyr] (4:1) as substrate by [gamma-33P]-ATP assay relative to control
In short: (§1)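 Commercial kinase panel screen at a single concentration of 10 μM. % inhibition was calculated as 100 minus % activity.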

PANC-1 = assay: Antiproliferative activity against human PANC1 cells after 2 days by spectrophotometric analysis; format: functional; conditions: PANC-1, 48 h
[2] = biological target: Ribosomal protein S6 kinase beta-1 (Homo sapiens) (UniProt P23443); assay: Inhibition of human RPS6KB1 at 10 uM using KKRNRTLTK as substrate by [gamma-33P]-ATP assay relative to control
In short: (§2)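 Kinase-panel profiling (50 oncogenic kinases) run by an outside contract service. The test compound was tested at a single concentration of 10 μM. Percent inhibition was calculated as 100 minus % remaining activity.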

[3] = biological target: Tyrosine-protein kinase JAK1 (Homo sapiens) (UniProt P23458); assay: Inhibition of human JAK1 at 10 uM using poly[Glu:Tyr] (4:1) as substrate by [gamma-33P]-ATP assay relative to control; in short: as §1
[4] = biological target: Tyrosine-protein kinase receptor UFO (Homo sapiens) (UniProt P30530); assay: Inhibition of human AXL at 10 uM using EAIYAAPFAKKK as substrate by [gamma-33P]-ATP assay relative to control; in short: as §1
[5] = biological target: Serine/threonine-protein kinase Chk1 (Homo sapiens) (UniProt O14757); assay: Inhibition of human CHK1 at 10 uM using KKKVSRSGLYRSPSMPENLNRPR as substrate by [gamma-33P]-ATP assay relative to control; in short: as §1
HCC78 = assay: Antiproliferative activity against human HCC78 cells after 2 days by spectrophotometric analysis; format: functional; conditions: HCC78, 48 h
[6] = biological target: Serine/threonine-protein kinase B-raf (Homo sapiens) (UniProt P15056); assay: Inhibition of human BRAF at 10 uM using MEK1 (K97R) as substrate by [gamma-33P]-ATP assay relative to control; in short: as §1
[7] = biological target: Inhibitor of nuclear factor kappa-B kinase subunit alpha (Homo sapiens) (UniProt O15111); assay: Inhibition of human IKKalpha at 10 uM using KKKKERLLDDRHDSGLDSMKDEE as substrate by [gamma-33P]-ATP assay relative to control; in short: as §1
[8] = biological target: T1, Tyrosine-protein kinase receptor UFO (Homo sapiens, UniProt P30530); assay: Inhibition of N-terminal His-tagged recombinant human AXL (473 to end amino acids) expressed by baculovirus in Sf9 cells using axltide substrate and ATP by ADP-Glo luminescence assay
T1 sequence (P30530 whole entry): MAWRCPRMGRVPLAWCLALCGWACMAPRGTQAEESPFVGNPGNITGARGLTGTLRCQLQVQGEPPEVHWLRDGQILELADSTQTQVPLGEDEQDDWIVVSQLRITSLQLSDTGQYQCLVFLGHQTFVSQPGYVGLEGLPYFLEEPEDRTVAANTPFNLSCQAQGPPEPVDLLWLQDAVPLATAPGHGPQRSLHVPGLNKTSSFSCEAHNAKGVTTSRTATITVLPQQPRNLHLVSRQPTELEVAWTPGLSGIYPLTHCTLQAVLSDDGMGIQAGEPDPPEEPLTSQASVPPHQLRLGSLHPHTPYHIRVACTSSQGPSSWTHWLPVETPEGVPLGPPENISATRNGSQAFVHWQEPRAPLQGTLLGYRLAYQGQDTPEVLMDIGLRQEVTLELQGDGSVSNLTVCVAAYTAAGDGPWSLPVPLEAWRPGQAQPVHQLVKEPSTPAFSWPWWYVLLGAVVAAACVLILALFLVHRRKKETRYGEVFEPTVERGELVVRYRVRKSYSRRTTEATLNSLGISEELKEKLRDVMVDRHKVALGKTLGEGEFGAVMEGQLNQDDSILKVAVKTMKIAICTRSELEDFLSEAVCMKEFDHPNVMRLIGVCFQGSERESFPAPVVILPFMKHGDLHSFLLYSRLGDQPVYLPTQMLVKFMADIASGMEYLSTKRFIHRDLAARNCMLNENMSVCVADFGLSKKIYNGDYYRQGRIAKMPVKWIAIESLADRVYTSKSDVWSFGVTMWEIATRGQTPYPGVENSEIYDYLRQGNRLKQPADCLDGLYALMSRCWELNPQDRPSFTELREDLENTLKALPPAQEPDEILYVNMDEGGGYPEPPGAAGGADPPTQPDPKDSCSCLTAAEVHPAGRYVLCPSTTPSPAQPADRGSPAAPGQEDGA

[9] = biological target: Tyrosine-protein kinase Mer (Homo sapiens, UniProt Q12866); assay: Inhibition of human MER using poly[Glu:Tyr] (4:1) as substrate by [gamma-33P]-ATP assay
[10] = biological target: Hepatocyte growth factor receptor (Homo sapiens) (UniProt P08581); assay: Inhibition of human c-MET at 10 uM using KKKSPGEYVNIEFG as substrate by [gamma-33P]-ATP assay relative to control; in short: as §2
[11] = biological target: ALK tyrosine kinase receptor (Homo sapiens) (UniProt Q9UM73); assay: Inhibition of human ALK at 10 uM using poly[Glu:Tyr] (4:1) as substrate by [gamma-33P]-ATP assay relative to control; in short: as §1
OVCAR-3 = assay: Antiproliferative activity against human OVCAR3 cells after 2 days by spectrophotometric analysis; format: functional; conditions: OVCAR-3, 48 h
In short: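 Cells from ATCC were kept in RPMI 1640 with 5% FBS. They were exposed to graded concentrations in DMSO/RPMI for 48 h at 37 C under 5% CO2, then fixed with 50% trichloroacetic acid. Cellular protein was read at 540 nm at time zero and at 48 h, with and without compound. TGI (100% growth inhibition) was taken from the concentration-response curve.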

[12] = biological target: Receptor-type tyrosine-protein kinase FLT3 (Homo sapiens, UniProt P36888); assay: Inhibition of human FLT3 using EAIYAAPFAKKK as substrate by [gamma-33P]-ATP assay
[13] = biological target: Ephrin type-A receptor 1 (Homo sapiens) (UniProt P21709); assay: Inhibition of human EPHA1 at 10 uM using poly[Glu:Tyr] (4:1) as substrate by [gamma-33P]-ATP assay relative to control; in short: as §1
[14] = biological target: Tyrosine-protein kinase ABL1 (Homo sapiens) (UniProt P00519); assay: Inhibition of human ABL1 at 10 uM using EAIYAAPFAKKK as substrate by [gamma-33P]-ATP assay relative to control; in short: as §1
IMR-32 = assay: Antiproliferative activity against human IMR32 cells after 2 days by spectrophotometric analysis; format: functional; conditions: IMR-32, 48 h

Chain of Tyrosine-protein kinase ABL1 (Homo sapiens) (P00519 whole entry): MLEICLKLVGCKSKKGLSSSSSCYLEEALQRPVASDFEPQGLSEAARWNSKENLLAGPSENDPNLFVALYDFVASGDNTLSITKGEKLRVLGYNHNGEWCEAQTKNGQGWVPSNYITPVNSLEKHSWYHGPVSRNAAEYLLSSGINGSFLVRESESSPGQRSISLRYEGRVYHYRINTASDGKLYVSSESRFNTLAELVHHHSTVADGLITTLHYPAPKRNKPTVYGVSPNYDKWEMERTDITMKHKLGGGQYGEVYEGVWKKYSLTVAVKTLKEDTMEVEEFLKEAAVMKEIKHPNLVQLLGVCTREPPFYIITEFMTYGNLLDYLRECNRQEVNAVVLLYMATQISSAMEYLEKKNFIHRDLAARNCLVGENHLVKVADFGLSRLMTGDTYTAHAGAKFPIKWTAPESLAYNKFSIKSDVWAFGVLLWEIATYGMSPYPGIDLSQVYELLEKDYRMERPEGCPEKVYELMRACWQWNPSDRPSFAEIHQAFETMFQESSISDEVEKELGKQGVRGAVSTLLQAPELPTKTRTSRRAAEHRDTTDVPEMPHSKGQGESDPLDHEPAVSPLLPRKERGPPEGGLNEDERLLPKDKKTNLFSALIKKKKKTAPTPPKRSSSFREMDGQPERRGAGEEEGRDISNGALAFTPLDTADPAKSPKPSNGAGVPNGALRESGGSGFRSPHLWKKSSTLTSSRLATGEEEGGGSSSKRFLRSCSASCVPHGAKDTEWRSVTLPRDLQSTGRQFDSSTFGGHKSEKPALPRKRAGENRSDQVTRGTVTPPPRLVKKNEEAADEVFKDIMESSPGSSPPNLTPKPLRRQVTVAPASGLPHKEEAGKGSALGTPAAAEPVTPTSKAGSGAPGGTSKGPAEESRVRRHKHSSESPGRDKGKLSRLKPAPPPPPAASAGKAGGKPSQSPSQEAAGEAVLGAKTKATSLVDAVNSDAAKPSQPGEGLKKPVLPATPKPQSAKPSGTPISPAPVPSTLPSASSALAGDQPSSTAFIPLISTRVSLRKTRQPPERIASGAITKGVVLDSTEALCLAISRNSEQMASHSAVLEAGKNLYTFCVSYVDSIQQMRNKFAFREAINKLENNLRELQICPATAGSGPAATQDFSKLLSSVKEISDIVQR
Chain of Hepatocyte growth factor receptor (Homo sapiens) (P08581 whole entry): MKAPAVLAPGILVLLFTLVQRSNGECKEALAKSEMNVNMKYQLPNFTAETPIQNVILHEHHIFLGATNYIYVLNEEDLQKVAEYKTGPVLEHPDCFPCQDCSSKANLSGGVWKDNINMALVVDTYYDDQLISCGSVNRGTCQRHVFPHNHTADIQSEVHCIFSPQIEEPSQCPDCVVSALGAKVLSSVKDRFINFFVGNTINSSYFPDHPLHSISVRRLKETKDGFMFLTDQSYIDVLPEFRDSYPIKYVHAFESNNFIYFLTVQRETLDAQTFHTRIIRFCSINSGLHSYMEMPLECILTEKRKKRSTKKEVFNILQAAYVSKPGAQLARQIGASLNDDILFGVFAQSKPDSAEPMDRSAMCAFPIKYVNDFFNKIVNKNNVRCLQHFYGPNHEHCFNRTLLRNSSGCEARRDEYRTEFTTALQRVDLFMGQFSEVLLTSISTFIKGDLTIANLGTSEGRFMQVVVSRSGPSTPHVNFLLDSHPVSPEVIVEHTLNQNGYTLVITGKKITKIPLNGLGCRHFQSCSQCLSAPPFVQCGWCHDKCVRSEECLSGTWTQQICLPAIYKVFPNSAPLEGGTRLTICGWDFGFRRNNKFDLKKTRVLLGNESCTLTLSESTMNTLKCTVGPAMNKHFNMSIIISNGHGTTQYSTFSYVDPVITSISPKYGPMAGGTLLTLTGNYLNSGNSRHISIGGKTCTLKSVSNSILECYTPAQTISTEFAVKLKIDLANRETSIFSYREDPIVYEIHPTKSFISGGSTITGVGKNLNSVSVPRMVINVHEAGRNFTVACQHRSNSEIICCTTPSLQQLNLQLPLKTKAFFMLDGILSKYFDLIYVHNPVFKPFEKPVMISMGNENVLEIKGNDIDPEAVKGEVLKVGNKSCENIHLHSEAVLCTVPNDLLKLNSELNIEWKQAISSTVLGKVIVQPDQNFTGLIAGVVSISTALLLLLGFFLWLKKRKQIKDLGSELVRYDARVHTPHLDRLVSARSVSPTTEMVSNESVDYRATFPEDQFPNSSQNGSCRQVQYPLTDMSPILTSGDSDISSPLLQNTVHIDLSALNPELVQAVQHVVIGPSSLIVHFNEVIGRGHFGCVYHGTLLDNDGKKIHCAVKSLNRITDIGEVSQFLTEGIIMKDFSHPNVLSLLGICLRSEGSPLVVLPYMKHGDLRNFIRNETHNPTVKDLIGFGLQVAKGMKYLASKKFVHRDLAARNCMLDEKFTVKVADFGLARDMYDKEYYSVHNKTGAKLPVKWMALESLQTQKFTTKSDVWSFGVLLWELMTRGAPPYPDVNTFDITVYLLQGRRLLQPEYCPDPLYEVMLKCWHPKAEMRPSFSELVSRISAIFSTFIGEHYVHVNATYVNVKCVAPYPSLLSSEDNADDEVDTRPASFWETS
Chain of Serine/threonine-protein kinase Chk1 (Homo sapiens) (O14757 whole entry): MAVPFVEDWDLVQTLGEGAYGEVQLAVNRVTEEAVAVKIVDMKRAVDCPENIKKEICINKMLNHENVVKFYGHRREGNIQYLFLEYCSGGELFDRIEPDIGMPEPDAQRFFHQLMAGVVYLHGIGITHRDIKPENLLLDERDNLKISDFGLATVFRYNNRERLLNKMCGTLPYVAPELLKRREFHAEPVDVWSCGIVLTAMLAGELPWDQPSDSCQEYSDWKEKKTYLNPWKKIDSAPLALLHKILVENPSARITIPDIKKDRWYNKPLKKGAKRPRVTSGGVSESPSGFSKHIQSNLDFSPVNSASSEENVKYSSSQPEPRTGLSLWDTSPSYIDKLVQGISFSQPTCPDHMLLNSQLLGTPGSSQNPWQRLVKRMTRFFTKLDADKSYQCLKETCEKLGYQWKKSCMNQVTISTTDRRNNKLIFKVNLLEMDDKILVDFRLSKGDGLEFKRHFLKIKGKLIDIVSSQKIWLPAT
Chain of Tyrosine-protein kinase Mer (Q12866 whole entry): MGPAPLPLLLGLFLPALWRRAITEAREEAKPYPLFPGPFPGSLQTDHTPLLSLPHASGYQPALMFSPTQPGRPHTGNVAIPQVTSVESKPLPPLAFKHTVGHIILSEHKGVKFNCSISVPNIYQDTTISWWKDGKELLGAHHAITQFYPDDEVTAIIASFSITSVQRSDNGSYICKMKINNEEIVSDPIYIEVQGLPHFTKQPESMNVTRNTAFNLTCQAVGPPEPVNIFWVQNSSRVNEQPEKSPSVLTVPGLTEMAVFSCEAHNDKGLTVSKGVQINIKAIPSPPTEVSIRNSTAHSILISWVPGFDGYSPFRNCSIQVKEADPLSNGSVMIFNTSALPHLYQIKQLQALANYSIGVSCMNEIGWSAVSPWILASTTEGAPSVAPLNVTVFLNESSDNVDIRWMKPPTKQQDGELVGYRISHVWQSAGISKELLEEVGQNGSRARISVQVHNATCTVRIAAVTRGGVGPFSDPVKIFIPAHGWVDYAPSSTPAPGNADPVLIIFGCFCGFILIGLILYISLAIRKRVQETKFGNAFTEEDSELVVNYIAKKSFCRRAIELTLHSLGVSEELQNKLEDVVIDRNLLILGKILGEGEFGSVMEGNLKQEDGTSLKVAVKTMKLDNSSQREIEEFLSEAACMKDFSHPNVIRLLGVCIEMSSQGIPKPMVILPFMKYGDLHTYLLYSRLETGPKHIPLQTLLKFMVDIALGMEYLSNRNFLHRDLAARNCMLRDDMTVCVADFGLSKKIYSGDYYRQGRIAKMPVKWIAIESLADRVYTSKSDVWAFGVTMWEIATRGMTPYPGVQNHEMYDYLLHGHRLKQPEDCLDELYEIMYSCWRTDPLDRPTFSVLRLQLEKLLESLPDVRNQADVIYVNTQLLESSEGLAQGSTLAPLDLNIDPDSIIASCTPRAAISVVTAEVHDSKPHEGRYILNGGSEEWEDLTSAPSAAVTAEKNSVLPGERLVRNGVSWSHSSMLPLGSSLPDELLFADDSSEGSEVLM
Chain of Ribosomal protein S6 kinase beta-1 (Homo sapiens) (P23443 whole entry, looked up): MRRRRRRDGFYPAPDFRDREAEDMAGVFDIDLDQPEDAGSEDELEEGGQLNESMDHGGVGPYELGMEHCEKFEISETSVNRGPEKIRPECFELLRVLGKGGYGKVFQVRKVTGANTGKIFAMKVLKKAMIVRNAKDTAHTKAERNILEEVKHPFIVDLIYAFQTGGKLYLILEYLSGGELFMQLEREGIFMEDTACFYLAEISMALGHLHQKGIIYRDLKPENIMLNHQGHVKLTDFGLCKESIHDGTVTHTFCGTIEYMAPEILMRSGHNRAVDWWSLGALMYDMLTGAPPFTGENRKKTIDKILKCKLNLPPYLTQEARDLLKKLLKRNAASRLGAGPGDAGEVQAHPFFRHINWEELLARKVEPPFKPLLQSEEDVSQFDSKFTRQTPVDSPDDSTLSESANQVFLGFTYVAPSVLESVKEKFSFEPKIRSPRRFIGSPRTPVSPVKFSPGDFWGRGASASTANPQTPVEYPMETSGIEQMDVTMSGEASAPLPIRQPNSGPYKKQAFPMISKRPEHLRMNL
Chain of Tyrosine-protein kinase Fgr (Homo sapiens) (P09769 2-529 limits assumed): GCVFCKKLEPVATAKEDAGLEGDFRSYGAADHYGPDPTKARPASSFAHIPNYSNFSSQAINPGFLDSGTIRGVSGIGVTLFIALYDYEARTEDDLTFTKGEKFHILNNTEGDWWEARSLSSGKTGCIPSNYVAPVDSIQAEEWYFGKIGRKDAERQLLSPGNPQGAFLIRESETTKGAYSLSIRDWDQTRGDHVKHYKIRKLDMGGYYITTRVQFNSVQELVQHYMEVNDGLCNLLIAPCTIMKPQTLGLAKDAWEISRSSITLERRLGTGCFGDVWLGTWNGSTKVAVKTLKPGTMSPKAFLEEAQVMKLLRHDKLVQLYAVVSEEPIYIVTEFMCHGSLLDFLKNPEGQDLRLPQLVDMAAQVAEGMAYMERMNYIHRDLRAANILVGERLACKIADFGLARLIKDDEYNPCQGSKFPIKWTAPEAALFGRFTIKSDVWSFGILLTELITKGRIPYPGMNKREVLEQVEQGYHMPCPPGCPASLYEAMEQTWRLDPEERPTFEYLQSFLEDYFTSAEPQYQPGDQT

CC(=O)N1CCN(c2ccc(Nc3ncc(C(F)(F)F)c(N4Cc5cccc(N(C)S(C)(=O)=O)c5C4)n3)cc2)CC1
inhibition [1]: 80.6% | GI50 (PANC-1): 430 nM | inhibition [2]: 65.5% | inhibition [3]: 75.4% | inhibition [4]: 92.1% | inhibition [5]: 37.2% | GI50 (HCC78): 5200 nM | inhibition [6]: 6.7% | inhibition [7]: 14.1% | IC50 [8]: < 0.5 nM | IC50 [9]: 25 nM | inhibition [10]: 17.9% | inhibition [11]: 71.3% | GI50 (OVCAR-3): 970 nM | IC50 [12]: 4.6 nM | inhibition [13]: 13.1% | inhibition [14]: 63.1% | GI50 (IMR-32): 260 nM
